# Measurements gathered from unrelated publications.
# Compare with care: the assays were run in different laboratories.
# Target: Serine/threonine-protein kinase NIM1 (NIM1K, Homo sapiens, UniProt Q8IY84)
SMILES,observed,method,concentration,remaining binding [%]
CS(=O)(=O)NCC[C@H](NC(=O)c1cncc2c1cnn2-c1ccc(F)cc1)c1ccnc(S(C)(=O)=O)c1,cell-free assay,competition with immobilised ligand,1 µM,100
CN(C)c1nccc(-c2cnn3ncccc23)n1,binding,,1 µM,52
c1cncc(-c2cccc(Nc3nccc(NC4CCCCC4)n3)c2)c1,binding,competition with immobilised ligand,10 µM,88
CO[C@@H](C)c1c(Nc2ccc([C@H](N(C)C(=O)C3CCS(=O)(=O)CC3)C(F)(F)F)cc2)cnc2cc(Cl)nn12,cell-free assay,competition with immobilised ligand,1 µM,79
COc1cnc(Nc2cccc(S(N)(=O)=O)c2)nc1N1CCN(c2ccccc2)C(=O)C1,binding,competition with immobilised ligand,1 µM,87
O=C(NCC1CCOCC1)c1n[nH]cc1NC(=O)c1c(F)cccc1F,binding,competition with immobilised ligand,1 µM,97
CN(C)c1nccc(-c2cnc3ncccn23)n1,binding,,1 µM,67
CS(=O)(=O)N1CCCC(NC(=O)[C@H](CCC2CCCCC2)NC(=O)c2ccc(CNC(=O)c3cnc4ccccn34)cc2)C1 (stereo partly shown),cell-free assay,competition with immobilised ligand,0.1 µM,64
O=C(NCCCN1CCOCC1)c1ccc(Nc2nccc(-c3cc4ccccc4s3)n2)cc1,binding,competition with immobilised ligand,1 µM,86
C[C@@H](c1ccc(-n2cnc3c(N)ncnc32)cc1)N1CCc2nn(C)c(Cc3ccccc3)c2C1=O,binding,competition with immobilised ligand,0.1 µM,67
C[C@@H]1CN(c2cc(-c3nn(C)c4ccc(OC5(C)CC5)cc34)ncn2)C[C@H](C)O1,cell-free assay,competition with immobilised ligand,1 µM,74
COc1cnc(Nc2cccc(S(N)(=O)=O)c2)nc1N1CCN(c2ccccc2)CC1,binding,competition with immobilised ligand,1 µM,71
COc1ccnn2ncc(-c3ccnc(N(C)C)n3)c12,binding,,1 µM,100
CCC(=O)N[C@H]1CC[C@@H](C(=O)N(C)c2ccc(-c3nc4ccccc4o3)cc2)C1,cell-free assay,competition with immobilised ligand,1 µM,88
C[C@@H]1CCN(c2nccc(-c3cnn4ncccc34)n2)C1,binding,,1 µM,87
COc1ncc2cc3ccccc3nc2c1C#N,cell-free assay,competition with immobilised ligand,5 µM,89
N[C@@H]1CCN(c2nccc(-c3cnn4ncccc34)n2)C1,binding,,1 µM,79
O=C(c1ccc(Nc2nccc(-c3cc4ccccc4s3)n2)cc1)N1CCC(N2CCCC2)CC1,binding,competition with immobilised ligand,1 µM,80
CN(C)c1ncc(F)c(-c2cnn3ncccc23)n1,binding,,1 µM,69
O=C(c1ccc(Nc2ncc(Cl)c(-c3cc4ccccc4s3)n2)cc1)N1CCC(N2CCCC2)CC1,binding,competition with immobilised ligand,1 µM,20
CS(=O)(=O)c1cc(C2(NC(=O)c3cncc4c3cnn4-c3ccc(F)cc3)CC2)ccn1,cell-free assay,competition with immobilised ligand,1 µM,56
c1cnn2ncc(-c3ccnc(N4CCC45COC5)n3)c2c1,binding,,1 µM,61
